Data on two compounds can be found in ChEMBL document CHEMBL1629705, “PSI-7851, a pronucleotide of beta-D-2'-deoxy-2'-fluoro-2'-C-methyluridine monophosphate, is a potent and pan-genotype inhibitor of hepatitis C virus replication” (Antimicrob Agents Chemother, 2010).

Series [1] deals with Hepatitis C virus. The series can be described thus: Antiviral activity against Hepatitis C virus genotype 1b harboring Ntat protein assessed as viral RNA level by quantitative real-time PCR. The class given is functional, organism-based, Hepacivirus hominis. Background: In qPCR the cycle at which signal appears reflects the starting amount.
Series [2] in a line: Cytotoxicity against human HepAD38 cells. It counts as cell-based.
The test system of a further series is CCRF-CEM. Briefly: Mitochondrial toxicity in human CEM cells assessed as effect on mitochondrial cytochrome c oxidase subunit 2 gene level up to 100 uM after 14 days by quantitative real-time PCR assay. It counts as cell-based. As to conditions: 336 h. The essentials:
(§1)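 HepG2 or CEM cells incubated 14 days with compound up to 100 μM, ddC as control. Medium and compound replenished on days 7 and 11. Mitochondrial COXII gene and nuclear rDNA measured by multiplex quantitative RT-PCR.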

A short description of series [3]: Cytotoxicity against human HepG2 cells assessed as inhibition of mitochondrial DNA synthesis. It counts as cell-based. The essentials:
as §1

Another series concerns Influenza A virus. The series can be described thus: Antiviral activity against Influenza A virus (A/Viet Nam/1203/2004(H5N1)) infected in HFF by neutral red assay. The class given is functional, organism-based.
In a further series the test system is HepG2. Briefly: Cytotoxicity against human HepG2 cells assessed as effect on ribosome RNA gene level at up to 100 uM after 14 days by quantitative real-time PCR assay. The class given is cell-based. The following applies: hepg2, 336 h. The essentials:
as §1

Series [4] deals with Hepatitis C virus. Briefly: Selectivity ratio of EC90 for Hepatitis C virus harboring NS5B polymerase S282T mutant gene to EC90 for Hepatitis C virus harboring wild-type NS5B polymerase. It counts as functional, Hepacivirus hominis. Put shortly: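 Clone A genotype 1b (Con1) replicon cells, wild-type or S282T mutant (selected with 2′-C-methyladenosine). 1,500 cells/well, 4 days with serially diluted compound. HCV RNA by real-time RT-PCR; EC90 from dose–response.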

The subject of series [5] is Hepatitis C virus. The series can be described thus: Antiviral activity against Hepatitis C virus assessed as clearance of HCV from replicon cells at 1 uM. The class given is functional, organism-based. As to conditions: Hepacivirus hominis. The essentials:
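ET-lunet replicon cells, 1 × 10^5/well, no G418, with compound at 0.1, 1 or 2 μM (final DMSO 0.5%). Passaged 1:3 or 1:4 every 3–4 days for 3 weeks with fresh compound, then 3 more weeks with 0.25 mg/ml G418 and no inhibitor. HCV RNA by RT-PCR normalized to rRNA (ΔΔCt vs DMSO) at each passage. Crystal violet colony staining at 6 weeks.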
A general note: Replicon systems follow genome replication, usually without infectious particles.

A short description of series [6]: Cytotoxicity against human myeloid progenitor cells after 14 to 16 days by colony formation assay. It counts as cell-based. The essentials:
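Normal human bone marrow erythroid and myeloid progenitors, 2 × 10^4 cells per culture in methylcellulose with rh-SCF 50 ng/ml, rh-IL-3 10 ng/ml, rh-GM-CSF 10 ng/ml and rh-EPO 3 U/ml. Compound up to 50 μM, DMSO control 0.1%, 14–16 days.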

For series [7], the system named is Human immunodeficiency virus. The series can be described thus: Antiviral activity against HIV infected in human HeLaP4 cells by beta-galactosidase-based reporter gene assay. It counts as functional, organism-based. The following applies: Human immunodeficiency virus 1, HeLaP4. The essentials: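 P4 cells (HeLa expressing CD4/CXCR4 with HIV-1 LTR-driven LacZ), 10,000 cells/well, incubated overnight at 37°C, 5% CO2. Compound added 4 h before infection with HIV NL4-3 (4 ng/well p24-equivalent) plus DEAE-dextran 20 μg/ml. Incubated further 40–42 h. Beta-galactosidase read by luminescence; percent inhibition versus no-drug wells.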

For series [8], the target named is T1, DNA polymerase alpha catalytic subunit (Homo sapiens, UniProt P09884).
T1 sequence (P09884 whole entry): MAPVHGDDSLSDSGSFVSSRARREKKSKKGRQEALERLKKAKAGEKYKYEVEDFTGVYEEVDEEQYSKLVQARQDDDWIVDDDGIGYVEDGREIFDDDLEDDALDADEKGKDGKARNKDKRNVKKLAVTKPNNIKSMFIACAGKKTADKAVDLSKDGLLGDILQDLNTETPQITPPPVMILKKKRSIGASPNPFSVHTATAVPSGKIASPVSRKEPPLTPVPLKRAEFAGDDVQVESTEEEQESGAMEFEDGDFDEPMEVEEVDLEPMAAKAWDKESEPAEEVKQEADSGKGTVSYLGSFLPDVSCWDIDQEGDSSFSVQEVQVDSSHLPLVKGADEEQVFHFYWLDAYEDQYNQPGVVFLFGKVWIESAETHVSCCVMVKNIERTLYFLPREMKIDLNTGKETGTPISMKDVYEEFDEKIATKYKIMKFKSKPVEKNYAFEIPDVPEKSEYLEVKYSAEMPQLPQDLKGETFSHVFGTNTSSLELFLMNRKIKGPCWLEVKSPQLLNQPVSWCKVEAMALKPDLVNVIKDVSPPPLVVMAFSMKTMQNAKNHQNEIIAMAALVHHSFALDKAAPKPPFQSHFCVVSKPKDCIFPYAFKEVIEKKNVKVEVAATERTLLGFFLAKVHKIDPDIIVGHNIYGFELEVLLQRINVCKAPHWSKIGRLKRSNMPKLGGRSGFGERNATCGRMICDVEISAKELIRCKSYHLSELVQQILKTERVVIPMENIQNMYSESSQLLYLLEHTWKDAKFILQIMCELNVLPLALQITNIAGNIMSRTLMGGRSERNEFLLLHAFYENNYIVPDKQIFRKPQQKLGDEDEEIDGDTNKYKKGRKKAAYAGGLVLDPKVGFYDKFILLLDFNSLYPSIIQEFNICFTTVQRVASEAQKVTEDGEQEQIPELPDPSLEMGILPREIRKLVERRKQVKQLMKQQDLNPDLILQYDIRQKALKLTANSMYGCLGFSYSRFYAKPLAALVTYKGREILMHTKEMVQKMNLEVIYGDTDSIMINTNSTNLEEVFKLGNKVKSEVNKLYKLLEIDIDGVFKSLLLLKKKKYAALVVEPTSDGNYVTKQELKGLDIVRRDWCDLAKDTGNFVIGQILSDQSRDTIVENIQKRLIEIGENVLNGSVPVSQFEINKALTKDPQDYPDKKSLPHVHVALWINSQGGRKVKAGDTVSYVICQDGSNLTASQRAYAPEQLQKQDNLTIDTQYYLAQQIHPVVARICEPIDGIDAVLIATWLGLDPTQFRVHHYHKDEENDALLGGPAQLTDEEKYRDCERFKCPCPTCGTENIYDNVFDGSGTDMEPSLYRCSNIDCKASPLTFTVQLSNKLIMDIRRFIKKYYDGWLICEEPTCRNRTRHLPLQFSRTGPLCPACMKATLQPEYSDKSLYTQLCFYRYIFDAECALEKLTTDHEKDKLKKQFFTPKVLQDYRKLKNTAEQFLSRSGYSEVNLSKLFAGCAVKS
The series can be described thus: Inhibition of human DNA polymerase alpha assessed as incorporation of [alpha-32P]dCTP up to 1mM preincubated for 30 mins by whatman DE81 paper binding assay. Put shortly:
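Human DNA polymerase α (20 μg/ml) or γ (50 μg/ml) in 50 mM Tris pH 7.5, 50 mM NaCl, activated calf thymus DNA, 20 μM each dNTP, [α-32P]dCTP, 5 mM MgCl2. Nucleotide inhibitor up to 1 mM. 37°C, quenched with EDTA at 30 min. Product measured by DE81 paper binding; IC50 by nonlinear fit.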

The structures appear in SMILES notation. Activity calls are given as the source filed them. No cut-off for these calls is given here.

As for `CC(C)OC(=O)[C@H](C)NP(=O)(OC[C@H]1O[C@@H](n2ccc(=O)[nH]c2=O)[C@](C)(F)[C@@H]1O)Oc1ccccc1` (some centres not stated), the 50% effective concentration (EC50) – broadly, the concentration at which the effect is half-maximal – with Hepatitis C virus [1] was 0.093 µM; in the series on Influenza A virus, greater than 100 µM; in series [7], greater than 100 µM. In addition, the EC90 (as a rule, the concentration at which the effect reaches the 90% level) in the series with Hepatitis C virus [1] worked out at 0.75 µM. In addition, the CC50 (commonly the concentration giving 50% cytotoxicity) in series [2] was greater than 100 µM; in series [6] it was greater than 50 µM. In addition, the Activity result in the series with CCRF-CEM and with HepG2 was “Non-toxic” each time. For the same compound, in series [3], the CC90 was less than 3 µM. Also, the Selectivity ratio in the series with Hepatitis C virus [4] is on record as 16.4. For the same compound, the result with Hepatitis C virus [5] was Active.

As for `C[C@@]1(F)[C@H](O)[C@@H](COP(=O)(O)OP(=O)(O)OP(=O)(O)O)O[C@H]1n1ccc(=O)[nH]c1=O` [GS-461203], in series [8], the IC50 (in general, the concentration that inhibits the measured activity by half) was determined as 550 µM.
